Series [1] has as its system HUVEC. As to the kind of experiment: cells. The conditions noted are these: Homo sapiens, 8 h, read-out: IC50 HUVEC migration in response to VEGF. The format is cell-based.
For series [2], the system named is CD31‐positive microvessels in SW620 tumor xenografts. As to the kind of experiment: CD31 immunohistochemistry, microvessel density in SW620 xenograft tumors. The format is in vivo, nude mice. A digest of the protocol: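 Nude mice (female Balb/cA-nude) bearing subcutaneous SW620 xenografts were dosed orally once daily for 14 days. Tumors were formalin-fixed and paraffin-embedded, and sections were stained for the endothelial marker CD31 with a rabbit anti-mouse antibody and an S-P immunodetection kit. Vessel density was derived from CD31 staining.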

Series [3] addresses T1, HER2 (Homo sapiens, UniProt P04626). As to the kind of experiment: Tyrosine kinase ELISA, HER2. The format is biochemical.
The target of series [4] is VEGFR3 (Homo sapiens, UniProt P35916). As to the kind of experiment: Tyrosine kinase ELISA, VEGFR3. Format: biochemical. In general terms: ELISA stands for enzyme-linked immunosorbent assay.
For series [5], the target named is T2, c‐Kit (Homo sapiens, UniProt P10721). As to the kind of experiment: SCF‐1‐stimulated c‐Kit phosphorylation in Mo7e cells. The conditions noted are these: SCF‐1 2.5 ng/mL. Format: cell-based.
Series [6] deals with T3, VEGFR2 (Homo sapiens, UniProt P35968). As to the kind of experiment: Tyrosine kinase ELISA, VEGFR2. The format is biochemical.
Series [7] concerns the target VEGFR1 (Homo sapiens, UniProt P17948). Nature of the series: Tyrosine kinase ELISA, VEGFR1. The format is biochemical.
The target of series [8] is c‐Src (Homo sapiens, UniProt P12931). As to the kind of experiment: biochemical. Format: biochemical.
The target of series [9] is T1, HER2. Nature of the series: Constitutive HER2 signaling in BT‐474 cells. Format: cell-based. The conditions noted are these: even at 1000 nmol/L.
Series [10] has as its system rat aortic rings. Nature of the series: Rat aortic ring assay. Format: cell-based. The conditions noted are these: 100 nmol/L, VEGF 50 ng/mL, 7 days. The method in brief:
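Thoracic aortas from 6-week-old male Sprague-Dawley rats were cut into 1-mm rings, embedded in Matrigel and held 1 h at 37°C. M199 containing VEGF-A (50 ng/mL) plus drug was added. After 7 days, sprouting microvessels were counted in 5 random fields.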

The conditions of series [11]: once‐daily dose of 12 mg; cited from earlier work.
Series [12] has as its target c‐Met (Homo sapiens, UniProt P08581). As to the kind of experiment: Tyrosine kinase ELISA, c‐Met. The format is biochemical.
In series [13] the test system is HUVEC. As to the kind of experiment: FBS‐stimulated HUVEC proliferation. The format is cell-based. The following applies: Homo sapiens, 72 h, read-out: IC50 FBS‐stimulated HUVEC proliferation. A digest of the protocol: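 HUVEC were isolated from umbilical cord veins and maintained in M199 with 20% FBS plus endothelial cell growth supplement. Cells were exposed to serial drug dilutions with 20% FBS for 72 h. Viability was measured by sulforhodamine B, and IC50 was obtained by curve fitting. Values are mean ± SD of 3 independent experiments.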

In series [14] the target is EGFR (Homo sapiens, UniProt P00533). As to the kind of experiment: biochemical. The format is biochemical.
Series [15] deals with HUVEC. As to the kind of experiment: HUVEC tube‐formation assay on Matrigel. Format: cell-based, human. The following applies: 100 nmol/L, 20% FBS, 6 h. A digest of the protocol: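 Matrigel was set at 37°C for 30 min. HUVEC (1 × 10^5/mL) in M199 with 20% FBS and drug were then plated onto it. After 6 h, capillary tube formation was imaged at high magnification.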
For series [16], the system named is panel of tumor cells. Nature of the series: FBS‐stimulated tumor cell proliferation. Format: cell-based, human. A digest of the protocol: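 Tumor lines were grown in 10% FBS and treated with serial drug dilutions for 72 h, with sulforhodamine B readout. IC50 was obtained by curve fitting (mean ± SD, 3 independent experiments).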
Series [17] concerns HUVEC. As to the kind of experiment: cells. The conditions noted are these: Homo sapiens, 72 h, read-out: IC50 VEGF‐stimulated HUVEC proliferation. The format is cell-based.
For series [18], the system named is SW620 tumor xenografts. As to the kind of experiment: SW620 tumor xenograft in nude mice. The format is in vivo. A digest of the protocol:
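Female Balb/cA-nude mice, 5–6 weeks old, received cells subcutaneously in the left axilla and were randomized at 100–200 mm3 tumor volume. Dosing was oral, daily for 18 d (vehicle n = 12, treated n = 6). Tumor volume, calculated as (length × width²)/2, and bodyweight were measured twice weekly. TGI was calculated from treatment start against vehicle. Data are mean ± SEM; Student's t test.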

For series [19], the target named is T3, VEGFR2. As to the kind of experiment: VEGF‐stimulated VEGFR2 phosphorylation in HUVEC. The format is cell-based.
The target of series [20] is PDGFRβ (Homo sapiens, UniProt P09619). As to the kind of experiment: PDGF‐BB‐stimulated PDGFRβ phosphorylation in U‐87MG cells. The format is cell-based. The following applies: PDGF‐BB 10 ng/mL.
Series [21] concerns the target T2, c‐Kit. Nature of the series: Tyrosine kinase ELISA, c‐Kit. The format is biochemical.

The structures appear in SMILES notation.

T3 sequence (P35968 20-1356): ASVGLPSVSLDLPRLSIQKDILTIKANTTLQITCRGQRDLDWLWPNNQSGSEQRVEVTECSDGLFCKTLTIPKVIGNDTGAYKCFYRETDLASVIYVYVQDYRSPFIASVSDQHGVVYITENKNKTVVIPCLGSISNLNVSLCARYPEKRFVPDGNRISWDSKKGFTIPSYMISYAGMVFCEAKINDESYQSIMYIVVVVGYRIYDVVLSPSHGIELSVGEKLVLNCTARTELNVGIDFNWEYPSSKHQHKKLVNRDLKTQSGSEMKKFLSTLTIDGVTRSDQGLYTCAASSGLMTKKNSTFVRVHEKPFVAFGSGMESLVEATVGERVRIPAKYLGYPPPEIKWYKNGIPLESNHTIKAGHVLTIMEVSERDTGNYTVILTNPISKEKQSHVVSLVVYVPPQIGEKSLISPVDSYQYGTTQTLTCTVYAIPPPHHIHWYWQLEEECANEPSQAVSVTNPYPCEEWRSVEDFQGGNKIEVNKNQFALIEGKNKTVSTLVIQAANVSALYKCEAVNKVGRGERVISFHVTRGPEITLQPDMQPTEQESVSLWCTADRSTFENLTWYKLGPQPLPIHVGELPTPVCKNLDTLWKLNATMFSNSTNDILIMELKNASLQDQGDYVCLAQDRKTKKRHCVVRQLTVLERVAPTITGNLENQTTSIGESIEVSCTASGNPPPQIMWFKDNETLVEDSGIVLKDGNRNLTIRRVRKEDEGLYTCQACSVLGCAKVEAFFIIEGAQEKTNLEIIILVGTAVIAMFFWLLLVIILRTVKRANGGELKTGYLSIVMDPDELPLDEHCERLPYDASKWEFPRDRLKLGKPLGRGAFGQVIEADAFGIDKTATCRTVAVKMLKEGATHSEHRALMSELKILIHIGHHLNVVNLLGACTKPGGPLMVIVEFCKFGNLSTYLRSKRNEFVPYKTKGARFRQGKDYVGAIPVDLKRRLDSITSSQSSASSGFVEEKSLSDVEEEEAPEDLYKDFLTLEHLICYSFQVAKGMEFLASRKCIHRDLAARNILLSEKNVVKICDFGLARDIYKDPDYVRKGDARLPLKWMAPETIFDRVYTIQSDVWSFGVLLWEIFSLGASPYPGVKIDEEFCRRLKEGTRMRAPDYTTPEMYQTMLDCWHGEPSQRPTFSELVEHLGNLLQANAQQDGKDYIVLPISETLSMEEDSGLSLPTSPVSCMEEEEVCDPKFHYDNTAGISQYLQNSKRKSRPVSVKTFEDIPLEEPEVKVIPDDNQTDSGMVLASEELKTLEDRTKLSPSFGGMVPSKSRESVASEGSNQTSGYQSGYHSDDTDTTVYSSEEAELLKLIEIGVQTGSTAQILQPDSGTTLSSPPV
T1 sequence (P04626 23-1255): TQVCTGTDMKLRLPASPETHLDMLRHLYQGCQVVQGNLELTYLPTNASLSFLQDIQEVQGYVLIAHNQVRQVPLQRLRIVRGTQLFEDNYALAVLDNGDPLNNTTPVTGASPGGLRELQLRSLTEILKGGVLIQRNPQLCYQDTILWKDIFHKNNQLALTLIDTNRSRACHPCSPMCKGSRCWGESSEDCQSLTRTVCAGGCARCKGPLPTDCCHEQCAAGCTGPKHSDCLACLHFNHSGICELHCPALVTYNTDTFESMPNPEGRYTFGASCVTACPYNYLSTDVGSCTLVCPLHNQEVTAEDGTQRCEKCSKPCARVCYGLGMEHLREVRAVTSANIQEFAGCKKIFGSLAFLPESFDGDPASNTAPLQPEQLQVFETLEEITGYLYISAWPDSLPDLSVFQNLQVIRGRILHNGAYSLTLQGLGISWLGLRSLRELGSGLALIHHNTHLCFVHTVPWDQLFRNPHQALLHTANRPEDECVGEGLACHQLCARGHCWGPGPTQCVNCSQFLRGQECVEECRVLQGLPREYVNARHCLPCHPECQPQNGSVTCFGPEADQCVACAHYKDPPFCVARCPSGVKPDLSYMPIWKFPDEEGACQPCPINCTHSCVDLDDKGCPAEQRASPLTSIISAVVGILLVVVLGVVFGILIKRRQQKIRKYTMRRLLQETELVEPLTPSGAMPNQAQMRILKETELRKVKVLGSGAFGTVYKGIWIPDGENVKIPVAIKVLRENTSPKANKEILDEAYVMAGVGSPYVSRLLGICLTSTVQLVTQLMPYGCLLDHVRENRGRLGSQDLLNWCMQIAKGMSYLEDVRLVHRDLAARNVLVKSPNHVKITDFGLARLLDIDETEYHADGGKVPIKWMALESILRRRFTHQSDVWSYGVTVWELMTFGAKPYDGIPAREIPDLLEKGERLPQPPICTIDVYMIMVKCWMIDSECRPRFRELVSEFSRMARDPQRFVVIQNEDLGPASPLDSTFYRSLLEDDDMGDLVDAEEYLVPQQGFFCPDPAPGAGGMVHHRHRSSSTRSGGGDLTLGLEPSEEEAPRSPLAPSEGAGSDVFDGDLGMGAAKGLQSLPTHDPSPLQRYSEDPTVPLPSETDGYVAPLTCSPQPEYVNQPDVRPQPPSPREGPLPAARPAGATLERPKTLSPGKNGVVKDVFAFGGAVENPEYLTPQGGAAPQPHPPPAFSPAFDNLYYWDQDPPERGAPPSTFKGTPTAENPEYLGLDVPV
c‐Met, sequence (P08581 25-1390): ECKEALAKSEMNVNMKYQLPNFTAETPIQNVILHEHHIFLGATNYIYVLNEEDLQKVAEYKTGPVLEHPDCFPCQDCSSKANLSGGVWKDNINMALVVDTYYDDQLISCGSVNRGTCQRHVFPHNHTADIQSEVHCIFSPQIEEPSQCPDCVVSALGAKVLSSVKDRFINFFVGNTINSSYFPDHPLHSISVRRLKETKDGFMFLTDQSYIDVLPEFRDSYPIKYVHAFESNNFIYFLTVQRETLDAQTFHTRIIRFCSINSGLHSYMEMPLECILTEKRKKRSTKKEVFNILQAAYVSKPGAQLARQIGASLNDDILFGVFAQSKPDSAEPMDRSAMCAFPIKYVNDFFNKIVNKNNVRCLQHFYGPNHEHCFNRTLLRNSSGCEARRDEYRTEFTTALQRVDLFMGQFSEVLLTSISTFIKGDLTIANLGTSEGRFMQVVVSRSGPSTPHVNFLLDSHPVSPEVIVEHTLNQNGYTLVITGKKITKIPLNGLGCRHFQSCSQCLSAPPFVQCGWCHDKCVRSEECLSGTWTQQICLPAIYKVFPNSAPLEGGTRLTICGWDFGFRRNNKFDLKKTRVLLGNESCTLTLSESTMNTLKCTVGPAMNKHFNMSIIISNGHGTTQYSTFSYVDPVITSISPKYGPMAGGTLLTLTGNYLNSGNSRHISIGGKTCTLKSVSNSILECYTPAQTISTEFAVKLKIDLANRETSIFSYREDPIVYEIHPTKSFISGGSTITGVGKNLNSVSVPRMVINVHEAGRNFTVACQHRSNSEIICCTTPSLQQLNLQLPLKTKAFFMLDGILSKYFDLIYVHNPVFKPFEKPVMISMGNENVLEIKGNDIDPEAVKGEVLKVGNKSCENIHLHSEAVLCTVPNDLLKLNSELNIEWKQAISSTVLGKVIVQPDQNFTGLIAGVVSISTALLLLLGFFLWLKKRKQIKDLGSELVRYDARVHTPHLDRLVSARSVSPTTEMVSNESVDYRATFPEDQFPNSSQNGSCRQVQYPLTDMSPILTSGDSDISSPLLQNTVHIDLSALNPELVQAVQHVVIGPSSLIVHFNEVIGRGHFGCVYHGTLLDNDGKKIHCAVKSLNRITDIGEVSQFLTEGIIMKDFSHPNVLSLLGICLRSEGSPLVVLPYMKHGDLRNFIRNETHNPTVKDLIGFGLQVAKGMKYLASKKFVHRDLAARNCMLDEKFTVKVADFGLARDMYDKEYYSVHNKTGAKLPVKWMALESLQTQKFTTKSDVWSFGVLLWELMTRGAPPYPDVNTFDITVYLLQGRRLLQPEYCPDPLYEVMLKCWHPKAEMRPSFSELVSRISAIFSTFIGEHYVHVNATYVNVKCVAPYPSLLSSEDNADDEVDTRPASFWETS
c‐Src, sequence (P12931 whole entry): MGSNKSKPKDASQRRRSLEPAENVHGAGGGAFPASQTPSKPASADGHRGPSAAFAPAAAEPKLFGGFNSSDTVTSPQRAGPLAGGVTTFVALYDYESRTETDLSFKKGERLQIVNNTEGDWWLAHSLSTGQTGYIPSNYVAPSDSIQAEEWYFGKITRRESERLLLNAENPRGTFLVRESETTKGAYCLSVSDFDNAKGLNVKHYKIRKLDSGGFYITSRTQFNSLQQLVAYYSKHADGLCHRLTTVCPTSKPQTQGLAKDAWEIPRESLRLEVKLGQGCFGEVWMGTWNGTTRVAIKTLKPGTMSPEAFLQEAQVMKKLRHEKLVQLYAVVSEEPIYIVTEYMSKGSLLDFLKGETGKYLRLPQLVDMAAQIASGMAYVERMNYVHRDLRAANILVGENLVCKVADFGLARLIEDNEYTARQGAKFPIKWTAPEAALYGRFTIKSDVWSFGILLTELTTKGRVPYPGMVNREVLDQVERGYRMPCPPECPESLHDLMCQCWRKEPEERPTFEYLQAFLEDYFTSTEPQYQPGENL

Consider `COc1cc2c(Oc3ccc4[nH]c(C)cc4c3F)ccnc2cc1OCC1(N)CC1.Cl.Cl` [Anlotinib, 1‐[[[4‐(4‐fluoro‐2‐methyl‐1H‐indol‐5‐yloxy)‐6‐methoxyquinolin‐7‐Yl]oxy]methyl]cyclopropanamine dihydrochloride], for which the IC50 is 0.1 nM in series [1]; over 2000 nM in series [3]; 0.7 ± 0.1 nM in series [4]; under 1 nM in [6] (IC50 VEGFR2 kinase, ELISA, recombinant tyrosine kinase, mean ± SD (n = 3)); 26.9 ± 7.7 nM in [7]; over 2000 nM in series [8]. Moreover, the IC50 in series [12] is over 2000 nM; in series [13], 2000 nM; in series [14], over 2000 nM; in series [16] (Homo sapiens, 72 h, read-out: IC50 FBS‐stimulated tumor cell proliferation) it was 3000 to 12500 nM; in series [17], 0.2 nM; in series [21] it was 14.8 ± 2.5 nM. The “inhibition rate of CD31‐positive microvessels (microvessel density)” value came to 48.9% in series [2] (0.75 mg/kg oral daily), 91.2% in series [2] (3 mg/kg oral daily) and 76.3% in series [2] ([…] oral daily). The “effect on HER2 kinase activity” value in series [3] (at 2000 nmol/L) is recorded as “little effect”. In addition, the “SCF‐1‐stimulated phosphorylation of c‐Kit, AKT and ERK” value in series [5] was “inhibited”. Also, in series [6], the “potency relative to sunitinib for inhibition of VEGF2/3” value came to 20 fold. Also, the “effect on c‐Src kinase activity” value in [8] (at 2000 nmol/L) is “little effect”. Moreover, the “constitutive HER2 signaling” value in series [9] is “nor the constitutive HER2 signaling in BT‐474 cells was affected”. For the same compound, the “budding of the aortic ring” value in [10] was “near complete inhibition”. Also, the “circulation time in clinical trials” value in series [11] was “long circulation time”. The “toxicity in clinical trials” value in series [11] is given as “manageable toxicity”. In addition, in series [12] (at 2000 nmol/L), the “effect on c‐Met kinase activity” value is reported as “little effect”. In addition, the “effect on EGFR kinase activity” value in series [14] (at 2000 nmol/L) is “little effect”. Besides, the HUVEC tube formation entry in series [15] is on record as “few enclosed tubes were detected”. In [16] (greater than HUVEC value), the “tumor cell IC50 relative to IC50 for VEGF‐stimulated HUVEC proliferation” value was “more than 10 000 fold”. Moreover, the “%TGI” value in series [18] (SW620 (colon), 3 mg/kg p.o. daily, 18 d, 3 mg/kg) worked out at 83%. Further, in series [18] (SW620 xenograft, all groups, during the course of the experiment), the “effect on bodyweight in mice” value is on record as “little effect on bodyweight”. Further, the “VEGF‐stimulated ERK1/2 phosphorylation” value in series [19] is given as “inhibited”. Further, the “effect on VEGF‐stimulated VEGFR2 phosphorylation” value in series [19] (0.1 nmol/L) is recorded as “clear inhibitory effect”. Further, the “IC50, VEGF‐stimulated intracellular phosphorylation of VEGFR2” value in series [19] ([…] treatment, VEGF 20 ng/mL 10 min) is on record as “subnanomolar”. The “PDGF‐BB‐stimulated phosphorylation of PDGFRβ, AKT and ERK” value in [20] is listed as “inhibited”.

With `CNC(=O)c1cc(Oc2ccc(NC(=O)Nc3ccc(Cl)c(C(F)(F)F)c3)cc2)ccn1` [Sorafenib], the IC50 in series [17] worked out at 195 nM.

With `CCN(CC)CCNC(=O)c1c(C)[nH]c(/C=C2\C(=O)Nc3ccc(F)cc32)c1C` [Sunitinib, reference compound], the “inhibition rate of CD31‐positive microvessels (microvessel density)” value in [2] (50 mg/kg oral daily) was found to be 63.6%. In [17], the IC50 was 18.5 nM.
